Assay results reported in ChEMBL document CHEMBL1759837, “Studies on chemical modification and biology of a natural product, gambogic acid (III): determination of the essential pharmacophore for biological activity” (Eur J Med Chem, 2011).
Calls of active or inactive are those of the source. The rule behind the calls is not given here.

What was measured:
[1] = tested on: HepG2; experiment: Induction of apoptosis in human HepG2 cells assessed as pre-necrotic cells at 2 uM after 24 hrs using annexin V-propidium iodide staining by flow cytometry (reference value: 0.5%); format: functional
[2] = tested on: HepG2; experiment: Induction of apoptosis in human HepG2 cells assessed as decrease in pro-caspase-3 expression at 2 uM after 24 hrs by Western blot analysis; format: functional, cell-based
Outline: (§1)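 HepG2 cells treated 24 h at 1, 2 or 4 µM. Lysed in Tris-Cl pH 6.8 buffer containing SDS, glycerol, β-mercaptoethanol, PMSF and aprotinin; cleared at 12 000 × g, 15 min, 4 °C. Protein measured by BCA. Samples run on 15% SDS-PAGE, transferred to PVDF, probed overnight at 4 °C with primary antibodies against bcl-2, bax and pro-caspase-3, then IRDye 800 secondary 1 h at 37 °C.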

[3] = tested on: HepG2; experiment: Induction of apoptosis in human HepG2 cells assessed as decrease in pro-caspase-3 expression at 1 uM after 24 hrs by Western blot analysis; format: functional, cell-based; outline: as §1
[4] = tested on: HepG2; experiment: Induction of apoptosis in human HepG2 cells assessed as early apoptotic cells at 2 uM after 24 hrs using annexin V-propidium iodide staining by flow cytometry (reference value: 3%); format: functional
[5] = tested on: HepG2; experiment: Cell cycle arrest in human HepG2 cells assessed as accumulation at G2/M phase at 4 uM after 24 hrs using propidium iodide by Flow cytometry; format: functional, cell-based
Outline: (§2)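 HepG2 cells synchronised by 24 h serum starvation, then treated 24 h at 1, 2 or 4 µM. Cells fixed overnight in 70% ethanol at 4 °C and stained 15 min at 37 °C in the dark with hypotonic PI solution (0.1% sodium citrate, 0.1% Triton X-100, 0.05 mg/ml PI, 0.01 mg/ml RNase). DNA content measured by flow cytometry.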

[6] = tested on: HepG2; experiment: Induction of apoptosis in human HepG2 cells assessed as early apoptotic cells at 1 uM after 24 hrs using annexin V-propidium iodide staining by flow cytometry (reference value: 3%); format: functional
[7] = tested on: HepG2; experiment: Induction of apoptosis in human HepG2 cells assessed as late apoptotic cells at 1 uM after 24 hrs using annexin V-propidium iodide staining by flow cytometry (reference value: 3.4%); format: functional
[8] = tested on: HepG2; experiment: Induction of apoptosis in human HepG2 cells assessed as appearance of necrosis at 4 uM after 24 hrs by light microscopy; format: functional, cell-based
Outline: (§3)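 HepG2 cells seeded at 1 × 10⁵ cells/well and treated 24 h at 1, 2 or 4 µM. Living cells first viewed under inverted light microscope (×200). Cells then fixed 20 min in 4% paraformaldehyde, stained 10 min with DAPI (1 mg/ml) and examined by fluorescence microscopy (×400, 340 nm excitation) for nuclear changes and apoptotic bodies.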

[9] = tested on: HepG2; experiment: Induction of apoptosis in human HepG2 cells assessed as decrease in pro-caspase-3 expression at 4 uM after 24 hrs by Western blot analysis; format: functional, cell-based; outline: as §1
[10] = tested on: HepG2; experiment: Induction of apoptosis in human HepG2 cells assessed as viable cells at 4 uM after 24 hrs using annexin V-propidium iodide staining by flow cytometry (reference value: 93.2%); format: functional; conditions: HepG2, 24 h, read-out: Activity
[11] = tested on: HepG2; experiment: Induction of apoptosis in human HepG2 cells assessed as large proportion of cell became round in shape at 4 uM after 24 hrs […] by inverted light microscopy; format: functional, cell-based; outline: as §3
[12] = tested on: HepG2; experiment: Induction of apoptosis in human HepG2 cells assessed as activation of caspase 3 after 24 hrs by colorimetric assay; format: functional, cell-based
Outline: (§4)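 Kit colorimetric caspase-3 test. HepG2 cells treated at 1, 2 or 4 µM for 24 h at 37 °C, then lysed on ice 20 min and centrifuged. Supernatant containing 200 µg total protein incubated with Ac-DEVD-pNA 4 h at 37 °C; absorbance read at 405 nm. Fold activity = OD treated / OD control; mean ± SD, t-test.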

[13] = tested on: HepG2; experiment: Induction of apoptosis in human HepG2 cells assessed as bright condensed chromatin in nuclei at 1 uM after 24 hrs by fluorescence microscopy
[14] = tested on: HepG2; experiment: Antiproliferative activity against human HepG2 cells after 24 hrs by MTT assay; format: functional, cell-based; conditions: HepG2, 24 h
Outline: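 Tetrazolium MTT viability test; cells exposed to compound 24 h, absorbance read at 570 nm. Survival ratio = A treated / A control × 100%; IC50 is the concentration giving 50% loss of viability. Eight concentrations in two-fold dilutions, triplicate wells, mean of two separate experiments. Compounds dissolved in DMSO (0.01 mol/L stock); control wells received medium only.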

[15] = tested on: HepG2; experiment: Induction of apoptosis in human HepG2 cells assessed as viable cells at 1 uM after 24 hrs using annexin V-propidium iodide staining by flow cytometry (reference value: 93.2%); format: functional; conditions: HepG2, 24 h, read-out: Activity
[16] = tested on: HepG2; experiment: Induction of apoptosis in human HepG2 cells assessed as early apoptotic cells at 4 uM after 24 hrs using annexin V-propidium iodide staining by flow cytometry (reference value: 3%); format: functional
[17] = tested on: HepG2; experiment: Induction of apoptosis in human HepG2 cells assessed as appearance of apoptotic bodies at 1 to 4 uM after 24 hrs using DAPI staining by fluorescent microscopy; format: functional, cell-based; outline: as §3
[18] = tested on: HepG2; experiment: Induction of apoptosis in human HepG2 cells assessed as effect on bax protein expression at 1 uM after 24 hrs by Western blot analysis; format: functional, cell-based; outline: as §1
[19] = tested on: HepG2; experiment: Induction of apoptosis in human HepG2 cells assessed as decrease in bcl-2 expression at 2 uM after 24 hrs by Western blot analysis; format: functional, cell-based; outline: as §1
[20] = tested on: HepG2; experiment: Induction of apoptosis in human HepG2 cells assessed as effect on bax protein expression at 4 uM after 24 hrs by Western blot analysis; format: functional, cell-based; outline: as §1
[21] = tested on: Mus musculus; experiment: Toxicity in Kunming mouse xenografted with human HepG2 cells assessed as change in body weight at 25 mg/kg, iv administered 24 hrs after tumor implantation one dose per two day for total of four treatment measured after 24 hrs last postdose (reference value: 20.20 +/- 1.14 g); format: organism-based; design: dose 25 mg/kg, route intravenous; conditions: in vivo
[22] = tested on: HepG2; experiment: Induction of apoptosis in human HepG2 cells assessed as effect on bax protein expression at 2 uM after 24 hrs by Western blot analysis; format: functional, cell-based; outline: as §1
[23] = tested on: Heps hepatoma (Mus musculus); experiment: Antitumor activity against murine Heps hepatoma cells transplanted in Kunming mouse assessed as tumor growth inhibition at 25 mg/kg, iv administered 24 hrs after tumor implantation one dose per two day for total of four treatment measured after 24 hrs last postdose relative to control
[24] = tested on: SMMC-7721; experiment: Antiproliferative activity against human SMMC7721 cells after 24 hrs by MTT assay; format: functional, cell-based; conditions: SMMC-7721, 24 h
Outline: (§5)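 Cells grown at 37 °C in humidified 5% CO2 with benzylpenicillin and streptomycin. Compounds came from 0.01 mol/L DMSO stocks and were tested at eight two-fold dilutions in triplicate, with medium-only controls, for 24 h. MTT absorbance was read at 570 nm. Survival = A_treatment/A_control × 100. IC50 is the concentration giving 50% viability inhibition, as the mean of two separate experiments.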

[25] = tested on: HepG2; experiment: Cell cycle arrest in human HepG2 cells assessed as accumulation at G2/M phase at 2 uM after 24 hrs using propidium iodide by Flow cytometry; format: functional, cell-based; outline: as §2
[26] = tested on: BGC-823; experiment: Antiproliferative activity against human BGC823 cells after 24 hrs by MTT assay; format: functional, cell-based; conditions: BGC-823, 24 h; outline: as §5
[27] = tested on: HepG2; experiment: Induction of apoptosis in human HepG2 cells assessed as decrease in bcl-2 expression at 1 uM after 24 hrs by Western blot analysis; format: functional, cell-based; outline: as §1
[28] = tested on: HepG2; experiment: Induction of apoptosis in human HepG2 cells assessed as decrease in bcl-2 expression at 4 uM after 24 hrs by Western blot analysis; format: functional, cell-based; outline: as §1
[29] = tested on: HepG2; experiment: Induction of apoptosis in human HepG2 cells assessed as cell membrane blebbing and shrinkage at 4 uM after 24 hrs using by inverted light microscopy; format: functional, cell-based; outline: as §3
[30] = tested on: Mus musculus; experiment: Toxicity in Kunming mouse xenografted with human HepG2 cells assessed as change in body weight at 50 mg/kg, iv administered 24 hrs after tumor implantation one dose per two day for total of four treatment measured after 24 hrs last postdose (reference value: 19.10 +/- 1.29 g); conditions: in vivo
[31] = tested on: HepG2; experiment: Cell cycle arrest in human HepG2 cells assessed as accumulation at G2/M phase at 1 uM after 24 hrs using propidium iodide by Flow cytometry; format: functional, cell-based; outline: as §2
[32] = tested on: HepG2; experiment: Induction of apoptosis in human HepG2 cells assessed as activation of caspase 3 at 1 to 4 uM after 24 hrs by colorimetric assay relative to control; format: functional; outline: as §4
[33] = tested on: HepG2; experiment: Induction of apoptosis in human HepG2 cells assessed as cell distortion at 4 uM after 24 hrs using by inverted light microscopy; format: functional, cell-based; outline: as §3
[34] = tested on: MCF7; experiment: Antiproliferative activity against human MCF7 cells after 24 hrs by MTT assay; format: functional, cell-based; conditions: MCF7, 24 h; outline: as §5
[35] = tested on: HepG2; experiment: Induction of apoptosis in human HepG2 cells assessed as pre-necrotic cells at 1 uM after 24 hrs using annexin V-propidium iodide staining by flow cytometry (reference value: 0.5%); format: functional
[36] = tested on: Heps hepatoma (Mus musculus); experiment: Antitumor activity against murine Heps hepatoma cells transplanted in Kunming mouse assessed as tumor growth inhibition at 50 mg/kg, iv administered 24 hrs after tumor implantation one dose per two day for total of four treatment measured after 24 hrs last postdose relative to control
[37] = tested on: HepG2; experiment: Induction of apoptosis in human HepG2 cells assessed as late apoptotic cells at 4 uM after 24 hrs using annexin V-propidium iodide staining by flow cytometry (reference value: 3.4%); format: functional
[38] = tested on: HepG2; experiment: Induction of apoptosis in human HepG2 cells assessed as late apoptotic cells at 2 uM after 24 hrs using annexin V-propidium iodide staining by flow cytometry (reference value: 3.4%); format: functional
[39] = tested on: Heps hepatoma (Mus musculus); experiment: Antitumor activity against murine Heps hepatoma cells transplanted in iv dosed Kunming mouse assessed as tumor growth inhibition administered 24 hrs after tumor implantation one dose per two day for total of four treatment measured after 24 hrs last postdose
[40] = tested on: Mus musculus; experiment: Toxicity in Kunming mouse xenografted with human HepG2 cells assessed as change in body weight at 12.5 mg/kg, iv administered 24 hrs after tumor implantation one dose per two day for total of four treatment measured after 24 hrs last postdose (reference value: 20.20 +/- 1.99 g); format: organism-based; design: dose 12.5 mg/kg, route intravenous; conditions: in vivo
[41] = tested on: Heps hepatoma (Mus musculus); experiment: Antitumor activity against murine Heps hepatoma cells transplanted in Kunming mouse assessed as tumor growth inhibition at 12.5 mg/kg, iv administered 24 hrs after tumor implantation one dose per two day for total of four treatment measured after 24 hrs last postdose relative to control
[42] = tested on: HepG2; experiment: Induction of apoptosis in human HepG2 cells assessed as induction of cell integrity at 1 uM after 24 hrs by light microscopy; format: functional, cell-based; outline: as §3
[43] = tested on: HepG2; experiment: Induction of apoptosis in human HepG2 cells assessed as pre-necrotic cells at 4 uM after 24 hrs using annexin V-propidium iodide staining by flow cytometry (reference value: 0.5%); format: functional
[44] = tested on: Mus musculus; experiment: Toxicity in Kunming mouse xenografted with human HepG2 cells assessed as irritation on vein vascular at 12.5 to 50 mg/kg, iv administered 24 hrs after tumor implantation one dose per two day for total of four treatment measured after 24 hrs last postdose; format: organism-based; design: dose 12.5-50 mg/kg, route intravenous; conditions: in vivo
[45] = tested on: HepG2; experiment: Induction of apoptosis in human HepG2 cells assessed as viable cells at 2 uM after 24 hrs using annexin V-propidium iodide staining by flow cytometry (reference value: 93.2%); format: functional; conditions: HepG2, 24 h, read-out: Activity
[46] = tested on: HepG2; experiment: Induction of apoptosis in human HepG2 cells assessed as nuclear condensation at 1 to 4 uM after 24 hrs using DAPI staining by fluorescent microscopy; format: functional, cell-based; outline: as §3

IC50 [14]: 2.37 µM
IC50 [24]: 8.06 µM
IC50 [26]: 3.59 µM
IC50 [34]: 9.16 µM
SMILES: CC(C)=CCC12OC(C)(C)C3CC(C=C4C(=O)c5c(O)cccc5OC431)C2=O (stereo unspecified)
Activity [1]: 1.1%
Activity [2]: Active
Activity [3]: Active
Activity [4]: 18.9%
Activity [5]: Active
Activity [6]: 8.1%
Activity [7]: 4.8%
Activity [8]: Active
Activity [9]: Active
viability at 4 µM [10]: 68.2%
Activity [11]: Active
Activity [12]: Dose-dependent effect
Activity [13]: Active
viability at 1 µM [15]: 86.3%
Activity [16]: 23.3%
Activity [17]: Active
Activity [18]: inactive
Activity [19]: Active
Activity [20]: inactive
Activity [21]: 29.4 g
Activity [22]: inactive
inhibition in vivo at 25 mg/kg [23]: 32.3%
Activity [25]: Active
Activity [27]: Active
Activity [28]: Active
Activity [29]: Active
Activity [30]: 24.7 g
Activity [31]: Active
fold change (FC) [32]: 3
Activity [33]: Active
Activity [35]: 0.8%
inhibition in vivo at 50 mg/kg [36]: 49.2%
Activity [37]: 7.4%
Activity [38]: 8.1%
inhibition [39]: Dose-dependent effect
Activity [40]: 26.3 g
inhibition in vivo at 12.5 mg/kg [41]: 14.9%
Activity [42]: Active
Activity [43]: 1.1%
Activity [44]: Non-toxic
viability at 2 µM [45]: 71.9%
Activity [46]: Active
